According to ChEMBL document CHEMBL2046422, “Structure-activity relationship of nonacidic quinazolinone inhibitors of human microsomal prostaglandin synthase 1 (mPGES 1)” (J Med Chem, 2012):

Tests used:
[1] = target: T1, Prostaglandin E synthase (Homo sapiens) (UniProt O14684); assay: Inhibition of mPGES-1 derived from IL1beta and TNFalpha stimulated human HeLa cells microsomal fraction using PGH2 as substrate at 1 uM preincubated for 30 mins prior to substrate addition measured after 1 min by LC-MS/MS analysis relative to control
T1 sequence (whole entry): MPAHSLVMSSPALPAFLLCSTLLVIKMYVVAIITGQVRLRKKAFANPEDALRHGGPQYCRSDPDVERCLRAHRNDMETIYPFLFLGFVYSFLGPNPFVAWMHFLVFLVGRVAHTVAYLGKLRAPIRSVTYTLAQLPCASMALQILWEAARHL
Procedure, shortened: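 Microsomes were pelleted by ultracentrifugation and resuspended in buffer with 2.5 mM GSH; protein was measured by Bradford. PGE₂ was read by LC-MS/MS after solid-phase extraction with deuterated standards; n ≥ 3.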

HeLa = assay: Cytotoxicity against IL1beta and TNFalpha-stimulated human HeLa cells at 1 to 10 uM after 24 hrs by WST1 assay; format: cell-based
Procedure, shortened: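 HeLa cells were seeded at 3 × 10³ per well and grown 24 h at 37 °C. They were then stimulated with IL-1β (1 ng/mL) + TNFα (5 ng/mL) while treated with compound at 1, 10 or 100 μM, or DMSO, for 24 h. WST-1 was added for 90–150 min and absorbance read at 450 nm against 620 nm. Viability is percent of DMSO control, SEM, n ≥ 3.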

[2] = target: T2, Prostaglandin E synthase (Mus musculus) (UniProt Q9JM51); assay: Inhibition of mPGES-1 derived from LPS stimulated mouse NIH3T3 cells microsomal fraction using PGH2 as substrate at 1 uM preincubated for 30 mins prior to substrate addition measured after 1 min by LC-MS/MS analysis relative to control
T2 sequence (whole entry): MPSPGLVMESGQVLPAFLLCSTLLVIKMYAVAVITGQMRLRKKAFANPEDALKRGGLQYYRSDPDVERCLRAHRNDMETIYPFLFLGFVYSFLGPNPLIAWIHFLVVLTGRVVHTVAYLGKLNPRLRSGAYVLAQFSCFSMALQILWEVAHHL

[3] = target: T3, Prostaglandin G/H synthase 2 (Homo sapiens) (UniProt P35354); assay: Inhibition of human recombinant COX2-mediated PGE2 synthesis using PGH2 as substrate at 1 uM by LC-MS/MS analysis relative to control
T3 sequence (whole entry): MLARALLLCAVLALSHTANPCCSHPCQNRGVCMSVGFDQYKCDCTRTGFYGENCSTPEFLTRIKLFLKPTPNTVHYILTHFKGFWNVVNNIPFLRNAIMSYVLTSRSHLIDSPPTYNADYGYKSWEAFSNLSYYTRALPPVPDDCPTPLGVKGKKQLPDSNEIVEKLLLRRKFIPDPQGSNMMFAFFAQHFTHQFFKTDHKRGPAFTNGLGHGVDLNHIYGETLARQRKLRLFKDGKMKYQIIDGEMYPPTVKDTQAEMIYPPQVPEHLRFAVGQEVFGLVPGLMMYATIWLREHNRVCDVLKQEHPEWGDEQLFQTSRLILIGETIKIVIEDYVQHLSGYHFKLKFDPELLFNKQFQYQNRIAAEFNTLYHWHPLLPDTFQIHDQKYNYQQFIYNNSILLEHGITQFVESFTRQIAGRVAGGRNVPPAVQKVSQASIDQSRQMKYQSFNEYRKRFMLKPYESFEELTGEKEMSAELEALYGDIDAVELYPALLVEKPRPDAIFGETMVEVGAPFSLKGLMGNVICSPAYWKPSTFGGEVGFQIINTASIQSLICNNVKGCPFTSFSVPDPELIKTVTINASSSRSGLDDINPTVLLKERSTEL
Procedure, shortened: (§1)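 Direct enzyme test with a COX inhibitor screening kit, run per the kit protocol: COX-1 was ovine, COX-2 human recombinant. […] Prostaglandins were quantified by LC-MS/MS after solid-phase extraction. Mean of n ≥ 3.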

[4] = target: T1, Prostaglandin E synthase (Homo sapiens); assay: Inhibition of mPGES-1 in IL1beta and TNFalpha-stimulated human HeLa cells assessed as PGE2 level after 24 hrs by LC-MS/MS analysis; format: cell-based
Procedure, shortened: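 HeLa cells (2 × 10⁴) were grown 24 h at 37 °C. The medium was then replaced with IL-1β (1 ng/mL) + TNFα (5 ng/mL), or PBS for unstimulated controls, together with compound at 1, 10 or 100 μM, or DMSO, for 24 h at 37 °C. Supernatant PGE₂ was quantified by LC-MS/MS after solid-phase extraction with deuterated standards. Inhibition is percent of DMSO control corrected for unstimulated background, SEM, n ≥ 3.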

[5] = target: T2, Prostaglandin E synthase (Mus musculus); assay: Inhibition of mPGES-1 derived from LPS stimulated mouse RAW264.7 cells microsomal fraction using PGH2 as substrate at 1 uM preincubated for 30 mins prior to substrate addition measured after 1 min by LC-MS/MS analysis relative to control
Procedure, shortened: (§2)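 Microsomes came from RAW 264.7 cells stimulated with LPS for 16 h. They were prepared by sonication and ultracentrifugation in 0.1 M potassium phosphate, pH 7.4, with GSH and protease inhibitors, and resuspended with 2.5 mM GSH; protein was measured by Bradford. Compound was tested at the stated final concentration. PGE₂ was quantified by LC-MS/MS after solid-phase extraction with PGE₂-d₄/PGD₂-d₄ standards; SEM, n ≥ 3.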

[6] = target: T4, Prostaglandin G/H synthase 1 (Ovis aries) (UniProt P05979); assay: Inhibition of ovine COX1-mediated PGE2 synthesis using PGH2 as substrate at 1 uM by LC-MS/MS analysis relative to control; procedure, shortened: as §1
T4 sequence (whole entry): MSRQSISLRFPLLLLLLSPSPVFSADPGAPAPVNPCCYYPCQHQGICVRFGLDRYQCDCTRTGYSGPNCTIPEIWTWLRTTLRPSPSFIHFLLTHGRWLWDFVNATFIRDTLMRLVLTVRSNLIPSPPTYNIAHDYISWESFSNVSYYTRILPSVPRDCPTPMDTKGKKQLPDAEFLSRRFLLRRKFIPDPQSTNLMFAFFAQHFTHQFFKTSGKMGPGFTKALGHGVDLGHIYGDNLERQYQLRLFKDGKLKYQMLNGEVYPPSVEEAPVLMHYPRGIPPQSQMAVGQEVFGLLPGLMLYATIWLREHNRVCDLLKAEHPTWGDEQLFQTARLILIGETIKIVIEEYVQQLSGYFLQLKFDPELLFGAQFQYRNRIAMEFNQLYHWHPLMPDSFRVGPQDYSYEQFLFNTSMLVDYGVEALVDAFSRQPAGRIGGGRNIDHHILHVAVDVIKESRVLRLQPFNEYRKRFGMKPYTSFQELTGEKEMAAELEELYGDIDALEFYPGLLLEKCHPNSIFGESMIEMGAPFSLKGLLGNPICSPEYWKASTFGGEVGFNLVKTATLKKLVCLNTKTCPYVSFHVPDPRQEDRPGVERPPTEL

Prostaglandin E synthase = target: T5, Prostaglandin E synthase (Homo sapiens, UniProt O14684); assay: Inhibition of human recombinant mPGES-1
T5 sequence (O14684 whole entry): T1 sequence (whole entry)

[7] = Inhibition of rat recombinant mPGES-1
[8] = target: T2, Prostaglandin E synthase (Mus musculus); assay: Inhibition of mPGES-1 derived from LPS stimulated mouse RAW264.7 cells microsomal fraction using PGH2 as substrate at 5 uM preincubated for 30 mins prior to substrate addition measured after 1 min by LC-MS/MS analysis relative to control; procedure, shortened: as §2
[9] = target: T2, Prostaglandin E synthase (Mus musculus); assay: Inhibition of mPGES-1 derived from LPS stimulated mouse NIH3T3 cells microsomal fraction using PGH2 as substrate at 5 uM preincubated for 30 mins prior to substrate addition measured after 1 min by LC-MS/MS analysis relative to control
[10] = target: T3, Prostaglandin G/H synthase 2 (Homo sapiens); assay: Inhibition of COX2 in LPS-stimulated human whole blood assessed as residual PGE2 level at 100 uM preincubated for 15 mins prior to LPS-stimulation measured after 24 hrs by LC-MS/MS analysis relative to control
Procedure, shortened: (§3)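 Human whole blood received compound in DMSO plus acetylsalicylic acid (10 μg/mL) to block COX-1, 15 min at 37 °C. LPS (10 μg/mL final) in autologous plasma was added to induce COX-2/mPGES-1, and blood was incubated 24 h at 37 °C. Samples were chilled on ice 5 min, and plasma prostaglandins were extracted by solid-phase extraction and quantified by LC-MS/MS. Values are relative to vehicle.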

[11] = target: T6, 5-lipoxygenase/FLAP (Homo sapiens) (UniProt P09917+P20292); assay: Inhibition of 5-lipoxygenase/FLAP in calcium ionophore-stimulated human whole blood assessed as residual (+/-)11HETE level at 10 uM preincubated for 15 mins prior to calcium ionophore-stimulation measured after 15 mins by LC-MS/MS analysis; format: protein-complex assay
Procedure, shortened: (§4)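 Heparinized human whole blood (500 μL) was preincubated with compound for 15 min at 37 °C. It was then stimulated with 20 μM calcium ionophore A23187 in autologous plasma for 15 min at 37 °C and chilled on ice for 5 min. Plasma was collected by centrifugation at 4 °C. Eicosanoids were recovered by liquid–liquid extraction with deuterated internal standards and quantified by LC-MS/MS (MRM). Levels are relative to vehicle-treated blood.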

[12] = target: T6, 5-lipoxygenase/FLAP (Homo sapiens); assay: Inhibition of 5-lipoxygenase/FLAP in calcium ionophore-stimulated human whole blood assessed as residual 12(s)HETE level at 10 uM preincubated for 15 mins prior to calcium ionophore-stimulation measured after 15 mins by LC-MS/MS analysis; format: protein-complex assay; procedure, shortened: as §4
[13] = target: Prostaglandin G/H synthase 1 (Homo sapiens) (UniProt P23219); assay: Inhibition of COX1 in human whole blood assessed as residual TXB2 level at 10 uM after 1 hr by LC-MS/MS analysis relative to control
Sequence of Prostaglandin G/H synthase 1 (Homo sapiens) (P23219 whole entry): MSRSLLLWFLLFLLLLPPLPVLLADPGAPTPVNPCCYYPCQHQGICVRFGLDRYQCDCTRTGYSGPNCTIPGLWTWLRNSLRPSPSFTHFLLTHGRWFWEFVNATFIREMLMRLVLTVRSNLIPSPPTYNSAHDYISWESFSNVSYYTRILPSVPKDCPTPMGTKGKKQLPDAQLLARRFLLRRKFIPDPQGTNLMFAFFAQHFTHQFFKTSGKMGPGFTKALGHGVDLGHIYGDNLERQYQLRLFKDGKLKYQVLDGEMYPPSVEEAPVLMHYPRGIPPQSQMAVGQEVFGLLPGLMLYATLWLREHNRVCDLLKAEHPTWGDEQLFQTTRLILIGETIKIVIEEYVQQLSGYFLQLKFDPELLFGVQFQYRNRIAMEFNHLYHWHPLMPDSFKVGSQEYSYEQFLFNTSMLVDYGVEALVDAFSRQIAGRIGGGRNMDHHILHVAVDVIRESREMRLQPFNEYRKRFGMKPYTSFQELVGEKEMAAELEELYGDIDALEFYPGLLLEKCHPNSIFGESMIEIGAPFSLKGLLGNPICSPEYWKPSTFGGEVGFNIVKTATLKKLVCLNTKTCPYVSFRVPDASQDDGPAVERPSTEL
Procedure, shortened: (§5)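 Human venous blood was drawn without additives, and compound was added. Samples clotted at 37 °C for 1 h; negative controls were chilled on ice at once. After 5 min on ice, plasma was separated at 4 °C. It was mixed with H₃PO₄, EDTA, BHT and deuterated internal standards, then put through solid-phase extraction. TXB₂ and PGD₂ were measured by LC-MS/MS, relative to vehicle-treated blood.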

[14] = target: Prostaglandin G/H synthase 1 (Homo sapiens) (UniProt P23219); assay: Inhibition of COX1 in human whole blood assessed as residual PGD2 level at 10 uM after 1 hr by LC-MS/MS analysis relative to control; procedure, shortened: as §5
[15] = target: T6, 5-lipoxygenase/FLAP (Homo sapiens); assay: Inhibition of 5-lipoxygenase/FLAP in calcium ionophore-stimulated human whole blood assessed as residual LTB4 level at 10 uM preincubated for 15 mins prior to calcium ionophore-stimulation measured after 15 mins by LC-MS/MS analysis; format: protein-complex assay; procedure, shortened: as §4
[16] = target: T6, 5-lipoxygenase/FLAP (Homo sapiens); assay: Inhibition of 5-lipoxygenase/FLAP in calcium ionophore-stimulated human whole blood assessed as residual 15(s)HETE level at 10 uM preincubated for 15 mins prior to calcium ionophore-stimulation measured after 15 mins by LC-MS/MS analysis; format: protein-complex assay; procedure, shortened: as §4
[17] = target: T6, 5-lipoxygenase/FLAP (Homo sapiens); assay: Inhibition of 5-lipoxygenase/FLAP in calcium ionophore-stimulated human whole blood assessed as 5(s)HETE level at 10 uM preincubated for 15 mins prior to calcium ionophore-stimulation measured after 15 mins by LC-MS/MS analysis; format: protein-complex assay; parameters: scale not given: the % may be the effect or the level left; procedure, shortened: as §4
[18] = target: T3, Prostaglandin G/H synthase 2 (Homo sapiens); assay: Inhibition of COX2 in LPS-stimulated human whole blood assessed as residual PGF2alpha level at 100 uM preincubated for 15 mins prior to LPS-stimulation measured after 24 hrs by LC-MS/MS analysis relative to control; procedure, shortened: as §3

CCCc1nc2ccc(NC(=O)C(C)(C)C)cc2c(=O)n1Cc1ccc(-c2cccc(Cl)c2)cc1
inhibition [1]: 18.8%

O=C(Nc1ccc2nc(Cc3ccccc3)n(Cc3cccc(Cl)c3)c(=O)c2c1)c1ccccc1Cl
Activity (HeLa): Non-toxic | inhibition [2]: 17.8% | inhibition [3]: < 0% | inhibition [4]: Dose-dependent effect | inhibition [1]: 67.2% | inhibition [5]: 3.8% | inhibition [6]: < 0%

O=C(Nc1ccc(-c2ccc(Cl)c(Cl)c2)cc1)C1=C(O)c2ccccc2S(=O)(=O)N1
IC50 (Prostaglandin E synthase): 16.5 nM | IC50 [7]: 1080 nM

CCCc1nc2ccc(NC(=O)C3CC3)cc2c(=O)n1Cc1ccc(-c2cccc(OC)c2)cc1
inhibition [1]: 15.9%

CCCc1nc2ccc(NC(=O)c3ccccc3)cc2c(=O)n1Cc1ccc(-c2cccc(Cl)c2)cc1
inhibition [1]: 15.3%

CCCc1nc2ccc(NC(=O)c3ccccc3Cl)cc2c(=O)n1Cc1ccc(-c2ccccc2OC)cc1
inhibition [1]: 61.3%

Cc1nc2ccc(NC(=O)c3ccccc3Cl)cc2c(=O)n1Cc1ccc(-c2cccc(Cl)c2)cc1
inhibition [1]: 41.9%

Cc1ccc(-c2cc(C(F)(F)F)nn2-c2ccc(S(N)(=O)=O)cc2)cc1
inhibition [4]: Dose-dependent effect

CCCc1nc2ccc(NC(=O)c3c(Cl)cccc3Cl)cc2c(=O)n1Cc1cccc(Cl)c1
inhibition [1]: 61.3%

CCCCCCC(Sc1nc(Cl)cc(Nc2cccc(C)c2C)n1)C(=O)O (configuration not stated)
inhibition [8]: 66.2% | inhibition [9]: 62.9%

CCCc1nc2ccc(NC(=O)c3ccc(Cl)cc3)cc2c(=O)n1Cc1ccc(-c2cccc(Cl)c2)cc1
inhibition [1]: 14.7%

CCCc1nc2ccc(NC(=O)Nc3ccccc3Cl)cc2c(=O)n1Cc1ccccc1Cl
inhibition [1]: 14.1%

CCCc1nc2ccc(NC(=O)c3ccccc3Cl)cc2c(=O)n1Cc1ccccc1Cl
Activity [10]: 34.2% | Activity (HeLa): Non-toxic | Activity [11]: 75.4% | inhibition [2]: 6.6% | inhibition [3]: < 0% | Activity [12]: 82.7% | Activity [13]: 86.1% | Activity [14]: 89% | Activity [15]: 91.3% | Activity [16]: 78.3% | Activity [17]: 88.1% | Activity [18]: 73.4% | inhibition [5]: 15.2% | inhibition [6]: 16.1%

O=C(Cn1cnc2ccccc2c1=O)Nc1ccccc1Cl
inhibition [1]: < 0%

Cc1ccccc1C(=O)Nc1cc2c(=O)n(Cc3ccccc3)c(C)nc2cc1N1CCCC1
inhibition [1]: 37.1%

CCCc1nc2ccc(NC(C)=O)cc2c(=O)n1Cc1ccc(-c2cccc(Cl)c2)cc1
inhibition [1]: 14.8%

CCCc1nc2ccc(NC(=O)CCc3ccccc3)cc2c(=O)n1Cc1ccc(-c2cccc(Cl)c2)cc1
inhibition [1]: 32.7%

CCCc1nc2ccc(NC(=O)c3cccs3)cc2c(=O)n1Cc1ccc(-c2cccc(Cl)c2)cc1
inhibition [1]: 15.6%

O=C1NC(c2ccccc2Cl)Oc2ccccc21 (configuration not stated)
inhibition [1]: < 0%

O=C(Nc1ccc2nc(C3CC3)n(Cc3ccccc3)c(=O)c2c1)c1cccnc1
inhibition [1]: < 0%

CCCc1nc2ccc(NC(=O)c3ccccc3F)cc2c(=O)n1Cc1ccc(-c2cccc(Cl)c2)cc1
inhibition [1]: 30%
